Converted amounts (≈) assume the structure as drawn.
Legend:
Bacillus subtilis [1] = test: Potency index, ratio of PC190723 MIC to test compound MIC for antibacterial activity against Bacillus subtilis ATCC 9372 after 24 hrs by broth microdilution based CLSI method
Bacillus pumilus = test: Antibacterial activity against Bacillus pumilus CMCC63202 after 24 hrs by broth microdilution based CLSI method; type: functional; conditions: CMCC63202, 24 h
Bacillus subtilis [2] = test: Antibacterial activity against Bacillus subtilis ATCC 9372 after 24 hrs by broth microdilution based CLSI method; type: functional; conditions: ATCC 9372, 24 h
Staphylococcus aureus [3] = test: Antibacterial activity against Staphylococcus aureus ATCC 25923 after 24 hrs by broth microdilution based CLSI method; type: functional; conditions: ATCC 25923, 24 h
Pseudomonas aeruginosa = test: Antibacterial activity against Pseudomonas aeruginosa ATCC 27853 after 24 hrs by broth microdilution based CLSI method; type: functional; conditions: ATCC 27853, 24 h
Staphylococcus aureus [4] = test: Antibacterial activity against clinical isolate of penicillin-resistant Staphylococcus aureus after 24 hrs by broth microdilution based CLSI method; type: functional
Staphylococcus aureus [5] = test: Antibacterial activity against methicillin-resistant Staphylococcus aureus ATCC 43300 after 24 hrs by broth microdilution based CLSI method; type: functional; conditions: ATCC 43300, 24 h
Escherichia coli = test: Antibacterial activity against Escherichia coli ATCC 25922 after 24 hrs by broth microdilution based CLSI method; type: functional; conditions: ATCC 25922, 24 h
Staphylococcus aureus [6] = test: Antibacterial activity against Staphylococcus aureus; type: functional
How it was run: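 CLSI broth microdilution: log-phase bacteria added to 2-fold serial dilutions (64 to 0.125 µg/mL) in cation-adjusted Mueller-Hinton broth, incubated aerobically 24 h at 37 °C. MIC read by turbidity as the last well showing no growth.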

HeLa = test: Cytotoxicity in human HeLa cells assessed as reduction in cell viability after 36 hrs by MTT assay; type: cell-based
How it was run: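 HeLa cells seeded at 10⁴ cells/well and left overnight, then exposed to compound for 36 h. MTT (5 mg/mL solution) added for 4 h at 37 °C, medium replaced by DMSO for 10 min, absorbance read at 570 nm.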

SMILES	Ratio (Bacillus subtilis [1])	MIC (Bacillus pumilus) [µg/mL]	MIC (Bacillus subtilis [2]) [µg/mL]	MIC (Staphylococcus aureus [3]) [µg/mL]	MIC (Pseudomonas aeruginosa) [µg/mL]	MIC (Staphylococcus aureus [4]) [µg/mL]	MIC (Staphylococcus aureus [5]) [µg/mL]	MIC (Escherichia coli) [µg/mL]	MIC (Staphylococcus aureus [6]) [µg/mL]	IC50 (HeLa) [µg/mL]
CCCCc1ccc(-c2cc(COc3ccc(F)c(C(N)=O)c3F)on2)cc1	>16	0.25 (≈ 0.647 µM)	0.03 (≈ 0.0776 µM)	> 64	> 64	> 64	2 (≈ 5.18 µM)	> 64	–	–
NC(=O)c1c(F)ccc(OCc2nc3cc(Cl)cnc3s2)c1F	–	0.5 (≈ 1.41 µM)	0.5 (≈ 1.41 µM)	1 (≈ 2.81 µM)	> 64	1 (≈ 2.81 µM)	1 (≈ 2.81 µM)	> 64	1 (≈ 2.81 µM)	–
CCCCC(CC)COc1ccc(F)c(C(N)=O)c1F (configuration not stated)	–	–	–	–	–	–	–	–	4 (≈ 14 µM)	–
NC(=O)c1c(F)ccc(OCc2ccccc2)c1F	–	–	–	–	–	–	–	–	32 (≈ 122 µM)	–
Cc1ccc(-c2cc(COc3ccc(F)c(C(N)=O)c3F)on2)cc1	–	> 64	8 (≈ 23.2 µM)	> 64	> 64	> 64	> 64	> 64	–	–
CC(C)=Cc1cc(COc2ccc(F)c(C(N)=O)c2F)on1	–	> 64	32 (≈ 104 µM)	> 64	> 64	> 64	> 64	> 64	–	–
NC(=O)c1c(F)ccc(OCc2cc(-c3ccccc3Cl)no2)c1F	–	16 (≈ 43.9 µM)	8 (≈ 21.9 µM)	> 64	> 64	> 64	> 64	> 64	–	–
Cc1ccc(-c2cc(COc3ccc(F)c(C(N)=O)c3F)no2)cc1	–	> 64	64 (≈ 186 µM)	> 64	> 64	> 64	> 64	> 64	–	–
Cc1c(COc2ccc(F)c(C(N)=O)c2F)noc1-c1ccc(C(C)(C)C)cc1	–	1 (≈ 2.5 µM)	0.5 (≈ 1.25 µM)	> 64	> 64	> 64	> 64	> 64	–	–
CCOc1cccc(-c2cc(COc3ccc(F)c(C(N)=O)c3F)no2)c1	–	> 64	32 (≈ 85.5 µM)	> 64	> 64	> 64	> 64	> 64	–	–
Cc1cc(C(C)(C)C)cc(C)c1-c1cc(COc2ccc(F)c(C(N)=O)c2F)no1	–	0.06 (≈ 0.145 µM)	> 64	1 (≈ 2.41 µM)	> 64	2 (≈ 4.83 µM)	2 (≈ 4.83 µM)	> 64	–	> 128
COc1ccc(-c2cc(COc3ccc(F)c(C(N)=O)c3F)on2)cc1OC	–	> 64	> 64	> 64	> 64	> 64	> 64	> 64	–	–
NC(=O)c1c(F)ccc(OCc2cc(-c3ccc(Cl)c(Cl)c3)no2)c1F	–	> 64	64 (≈ 160 µM)	> 64	> 64	> 64	> 64	> 64	–	–
CC(C)c1ccc(-c2cc(COc3ccc(F)c(C(N)=O)c3F)on2)cc1	–	32 (≈ 85.9 µM)	2 (≈ 5.37 µM)	> 64	> 64	> 64	> 64	> 64	–	–
NC(=O)c1c(F)ccc(OCc2cc(-c3ccc(C4CCCCC4)cc3)no2)c1F	–	> 64	> 64	> 64	> 64	> 64	> 64	> 64	–	–
Cc1cccc(-c2cc(COc3ccc(F)c(C(N)=O)c3F)no2)c1	–	> 64	32 (≈ 92.9 µM)	> 64	> 64	> 64	> 64	> 64	–	–
Nc1nonc1C(=O)N/N=C/c1cc(Cl)cc(Cl)c1O	–	–	–	–	–	–	–	–	16 (≈ 50.6 µM)	–
NC(=O)c1c(F)ccc(OCc2cc(-c3ccc(-c4ccccc4)cc3)no2)c1F	–	> 64	> 64	> 64	> 64	> 64	> 64	> 64	–	–
CCCOc1cccc(-c2cc(COc3ccc(F)c(C(N)=O)c3F)no2)c1	–	> 64	4 (≈ 10.3 µM)	> 64	> 64	> 64	> 64	> 64	–	–
NC(=O)c1c(F)ccc(OCc2cc(-c3ccc4c(c3)OCO4)no2)c1F	–	> 64	4 (≈ 10.7 µM)	> 64	> 64	> 64	> 64	> 64	–	–
CCCOc1ccc(-c2cc(COc3ccc(F)c(C(N)=O)c3F)no2)cc1	–	> 64	> 64	> 64	> 64	> 64	> 64	> 64	–	–
CCCCOc1ccc(-c2cc(COc3ccc(F)c(C(N)=O)c3F)on2)cc1	–	> 64	> 64	> 64	> 64	> 64	> 64	> 64	–	–
NC(=O)c1c(F)ccc(OCc2cc(-c3cccs3)no2)c1F	–	> 64	32 (≈ 95.1 µM)	> 64	> 64	> 64	> 64	> 64	–	–
NC(=O)c1c(F)ccc(OCc2cc(-c3ccco3)no2)c1F	–	> 64	32 (≈ 99.9 µM)	> 64	> 64	> 64	> 64	> 64	–	–
CCCCOc1cccc(-c2cc(COc3ccc(F)c(C(N)=O)c3F)on2)c1	–	> 64	64 (≈ 159 µM)	> 64	> 64	> 64	> 64	> 64	–	–
NC(=O)c1c(F)ccc(OCc2cc(-c3ccc(-c4cccc5ccccc45)cc3)no2)c1F	–	> 64	> 64	> 64	> 64	> 64	> 64	> 64	–	–
CCOc1ccc(-c2cc(COc3ccc(F)c(C(N)=O)c3F)no2)cc1	–	> 64	> 64	> 64	> 64	> 64	> 64	> 64	–	–
CC(C)(C)c1ccc(-c2ccc(CNC(=N)N)cc2)cc1	–	–	–	–	–	–	–	–	1 (≈ 3.55 µM)	–
COc1ccccc1-c1cc(COc2ccc(F)c(C(N)=O)c2F)on1	–	> 64	> 64	> 64	> 64	> 64	> 64	> 64	–	–

Source: ChEMBL document CHEMBL4257566, “Design, synthesis and structure-based optimization of novel isoxazole-containing benzamide derivatives as FtsZ modulators” (Eur J Med Chem, 2018)
